According to ChEMBL document CHEMBL4513216, “Probing the Open Global Health Chemical Diversity Library for Multistage-Active Starting Points for Next-Generation Antimalarials” (ACS Infect Dis, 2020):

Assay: Toxicity liver stage against HepG2, at 10uM
Format: cell-based
Design: test concentration 10 uM, cell line HepG2-A16-CD81EGFP
Conditions: human, HepG2-A16-CD81EGFP cells; read-out: INHIBITION
Procedure, shortened: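 Uninfected HepG2-A16-CD81EGFP cells, 3 × 10^3 per well, 1536-well, plated on prespotted compound at 10 μM final, parasite-free screening media added to match infected plates; puromycin 10 μM positive, DMSO 0.5% negative; run in parallel with 48 h PbLuc assay at 37 °C, 5% CO2; viability by CellTiter-Glo luminescence, normalized to controls.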

SMILES	cytotoxicity at 10 µM [%]
CCc1ccc(C(=O)O)cc1S(=O)(=O)Nc1ccc(F)c(C#N)c1	-10.9
CCS(=O)(=O)N1CCC2(CC(=O)N(c3ccc4c(c3)OCO4)C2)C1 (stereo unspecified)	9.17
O=C(Cc1cccs1)N1CCOCC1c1ccccc1 (stereo unspecified)	-6.73
O=C(c1cccnc1-n1cncn1)N1CCC(Nc2ccccc2)CC1	7.1
Cc1cc2cc(CNC(=O)c3cnn4c3OCCC4)ccc2[nH]1	6.59
COCCNS(=O)(=O)c1cccc(CSC)c1	11.9
COc1cc(NC2CCS(=O)(=O)C2)ncn1 (stereo unspecified)	7.53
CC(C)Cc1noc(CN2CCCC(Cn3cncn3)C2)n1 (stereo unspecified)	-2.6
Cn1c(C(=O)NS(C)(=O)=O)ccc1-c1ccccc1	-6.85
O=C(Cc1ccccc1F)N1C[C@@H]2COC[C@]2(COc2cccnc2)C1	9.29
CCN(CC)CCNC(=O)c1nn(CC)cc1Cl	2.58
CCOCC(=O)N1C[C@@H]2CC[C@H]1CN(C(=O)c1ccncc1)C2	0.0793
OC1(CNCCN2CCCc3ccccc32)CCNC1 (stereo unspecified)	7.03
CC(C)(C)c1cn2c(n1)C(CNCc1cnn3ccccc13)CCC2 (stereo unspecified)	-13.4
CNc1nc(C)c(C(=O)N2CCCCC2CCc2ccccc2)s1 (stereo unspecified)	2.24
CC(=O)N1CCCN(C(=O)NCc2ccc(-c3ccn[nH]3)cc2)CC1	0.322
COc1ccc(CNC(=O)CNc2ccccc2OC)cc1	-2.25
Cc1nnc(SCC(=O)N2CCC3(CC2)c2ccccc2CC3O)o1 (stereo unspecified)	-20.7
CCN1C(=O)C2(CCOCC2)c2cc(NC(=O)COC)ccc21	-0.82
O=C(c1cccc(F)c1)N1C[C@H]2CCCC(OCc3cccnc3)[C@H]2C1 (stereo partly specified)	8.21
COc1ccc(C2=Nn3c(CN)nnc3-c3ccccc3C2)cc1	8.55
COc1ccc(C(=O)NCCCNc2ccc(C(F)(F)F)cn2)cc1	-3.87
CN1CCN(c2ccccc2CNC(=O)Cc2ccccc2F)CC1	-1.1

SMILES	cytotoxicity at 10 µM [%]
Cc1noc(C)c1CN1CCn2cc(CNC(=O)C3CCC3)nc2C1	5.28
O=C(NCC1CC1)C1=NOC2(CCN(S(=O)(=O)c3ccc(F)cc3)C2)C1 (stereo unspecified)	3.25
Cc1ncsc1C(=O)N(C)Cc1ccc(Br)o1	-39.3
Cc1ncsc1C(=O)N(C)Cc1cccnc1	-5.57
CC(C)[C@@H]1CN(C(=O)CN(C)Cc2ccc(F)cc2)C[C@H]1C(=O)O	1.74
O=C(NCc1ccc(C(=O)O)o1)c1ccc(F)cc1	13.2
CN1CCCCC[C@@H]2[C@@H]1[C@H](c1ccccc1)CN2C(=O)c1ccccn1	-24.5
CCC(NC(=O)C(C)C)c1ccccc1C (stereo unspecified)	5.81
Cc1cnc(N)nc1N1CCN(CCCO)CC1	0.761
CCC(C)NC(=O)c1cc(S(=O)(=O)N(C)C)c(C)s1 (stereo unspecified)	-2.75
Cc1ccc(S(=O)(=O)N2CCOCC2C(N)=O)c(F)c1 (stereo unspecified)	-5.22
CN1CCC2(CC1)CC(NC(=O)c1csnn1)c1ccccc1O2 (stereo unspecified)	-95.4
Cc1cc(NCCc2nnc(N)s2)nc(-c2ccccc2)n1	6.9
Cc1nc(C)n(CCCNc2ncnc(C)c2C)n1	-1.74
Cn1ccnc1CNC(=O)N(CCCO)C1CCCc2ccccc21 (stereo unspecified)	-6.19
CC(C)CCN1Cc2c(C(=O)N3CCCC3)nn(C)c2C1	-0.173
Cc1occc1CNC(=O)N(CCCO)C1CCc2ccccc21 (stereo unspecified)	-0.842
CC(C)(C)c1noc(OCC(=O)NC2CCCC2)n1	2.68
Cc1cccc(NC(=O)N2CCn3cnc(COCC4CC4)c3C2)c1	3.83
COc1ncccc1C(=O)NCCn1cnc(C)cc1=O	-0.37
CC(C)(C)c1ccn(C2(C(=O)O)CCN(c3ccncc3F)CC2)n1	-0.423
CC1CCN(C(=O)[C@H]2C[C@@H]3CCN(CC4CCOCC4)C[C@@H]3O2)CC1	9.85
N#Cc1ccc(CNCC2(c3ccccc3)CCOCC2)cc1	8.78

SMILES	cytotoxicity at 10 µM [%]
COc1cc(C(=O)N2CCC3(CC2)Nc2ccccc2NC3=O)ccn1	0.701
Cc1nc(COC[C@@H]2CCC[C@@]23CN(C)CCO3)cs1	-88.9
COc1ncccc1C(=O)N(C)Cc1nc(-c2ccccn2)no1	3.38
Cc1ccc(Oc2ncccc2CNC2CCSCC2)cn1	-8.22
Cc1cc(C(=O)N2C[C@@H](CN(C)CCN(C)C)[C@@H](CO)C2)nc(C)n1	7.01
Cc1cnc(Nc2cccc(C3CCCN3C(=O)CO)n2)s1 (stereo unspecified)	-30.6
CCn1c(C)nnc1CN(C)C1CCN(Cc2nccn2C)C1 (stereo unspecified)	17.8
CN1CCO[C@@H]2CN(S(=O)(=O)c3cccs3)CC[C@@H]2C1	11.7
CCc1cnc2c(c1Nc1ccc(OC)cc1)c(=O)n(C)c(=O)n2C	4.26
O=C1NCCN2CCN(C(=O)NCCc3ccccc3)CC12 (stereo unspecified)	17.6
COc1ncnc(N(C)C)c1NC(=O)Cc1cc(F)ccc1F	-2.67
CNc1nc(C)c(C(=O)N2CCCCC2CN2CCCCCC2)s1 (stereo unspecified)	-2.5
CCC(=O)N1CCC2(CCC(N3CCCC3)c3ccccc32)CC1 (stereo unspecified)	-6.23
O=C(NCC1Cn2nnc(-c3ccoc3)c2CO1)c1ccc[nH]1 (stereo unspecified)	2.61
CCN(CC)CCNc1c(-c2ccccc2)c(=O)c1=O	-0.686
CC1CCN(c2cc(CCC3CCCN3)ncn2)CC1 (stereo unspecified)	-14.6
CC(C)(C)c1cc(CN2C[C@@H]3CC[C@H]2CN(Cc2ccccn2)C3)n[nH]1	-0.123
Cc1nc(C2(NCc3c(C)nn(C)c3N3CCOCC3)CCC2)no1	4.98
Cn1cc(C(=O)OC2CN(c3nc4c(C(F)(F)F)cccc4s3)C2)nn1	-11.8
CC(NC(=O)NCCCN(C)S(C)(=O)=O)c1ccncc1 (stereo unspecified)	-0.409
CCOc1ncccc1NC(=O)NC1CCCN(S(C)(=O)=O)C1 (stereo unspecified)	-3.62
NC(=O)CN1CCC(NC(=O)c2ccn(-c3cccc(F)c3)n2)CC1	13.4
Cc1ccc(C2CSCCN2C(=O)c2ccc(C(N)=O)cc2)o1 (stereo unspecified)	-2.12

SMILES	cytotoxicity at 10 µM [%]
N#Cc1ccc(S(=O)(=O)NCCn2ccnc2)cc1Cl	22.5
O=C1CCSCC(C(=O)N2CCC3(CC2)OCCO3)N1 (stereo unspecified)	0.595
CC(C)CN1Cc2c(C(=O)NC3CC3)ncn2-c2ccccc2S1(=O)=O	-77.6
CCn1cc(CN2CCN(Cc3cccc(OC)c3)C(=O)C2)cc1C#N	2.96
Cc1nc(N)cc(C2CCN2CCOc2ccccc2)n1 (stereo unspecified)	10
CC(C)CN1CC2(CCN(C(=O)C3CSC(C)(C)C(=O)N3)CC2)CC1=O (stereo unspecified)	4.79
Cc1nc(CN2CCCCC2Cn2cncn2)nc2ccccc12 (stereo unspecified)	-3.46
CC(C)(C)c1ccc(CN2C[C@H]3CC(O)C[C@H]3C2)c(OCC(N)=O)c1 (stereo partly specified)	2.71
Cc1cccc(OCC2CCCN(C(=O)CCn3ccccc3=O)C2)c1 (stereo unspecified)	-0.987
Cc1cccc(CN2C(=O)C[C@H]3[C@@H]2CCN3Cc2nccs2)n1	-2.92
CC(C)NC(=O)C1CN(C(=O)COc2ccccc2)CC12CCOCC2 (stereo unspecified)	-78.3
O=C(Nc1nnc(N2CCCCC2)[nH]1)c1cccs1	-10.7
Cc1nn(CC(=O)O)c(C)c1NS(=O)(=O)c1cccc2ccccc12	-8.52
CC(=O)N1CCC2(CC1)CN(C)CC[C@H]2C(F)(F)F	-153
O=C(c1ccco1)N1C[C@@H]2OCCN(c3ncccn3)[C@@H]2C1	6.4
COc1ncccc1CNC(=O)NC1CCOc2ccccc21 (stereo unspecified)	-7
Cc1ccc2cc(C(=O)N3CCCCC3c3nc[nH]n3)ccc2n1 (stereo unspecified)	-5.92
N#CCCN(Cc1cccnc1)C(=O)Cc1ccc(-n2cnnn2)cc1	2.32
COc1cccc(CNc2cnn(CC(F)F)c2)c1	-7.16
COCc1ccc(C(=O)N2CCC(c3nccn3CC3CC3)CC2)o1	-2.81
c1cc(CO[C@@H]2CC[C@H]3[C@H]2OCCN3CC2CCOCC2)ccn1	26.9
CC(C)Cc1noc(CN2CCN(CCO)CC2)n1	-1.22
CSCCC(NC(=O)c1ccco1)C(=O)N(C)Cc1ccsc1 (stereo unspecified)	-0.0681

SMILES	cytotoxicity at 10 µM [%]
COc1ccc(C2CCCN2Cc2nnnn2C2CC2)cc1OC (stereo unspecified)	2.49
c1csc(CN2CC3(CCN(Cc4ccsc4)C3)C2)n1	-2.65
Cn1cc(C(C)(O)CNc2ccc(C(F)(F)F)cn2)cn1 (stereo unspecified)	-44.3
CCOCc1nc(N2CCCC2)sc1C(=O)NCc1ccco1	-1.89
Cn1cc(C(=O)NCc2cncc3c2CCN(c2ccccn2)C3)cn1	-99.6
CC(C)N1C(=O)CC(NC(=O)c2cc(Cl)sc2Cl)C1=O (stereo unspecified)	-2.27
Cc1cc(C(=O)N2CCN(c3nc4c(C(C)C)cccc4s3)CC2)no1	16.7
Cc1cncc(C(=O)N2CCOc3nc(C)ccc32)c1	5.19
CN1CCN(c2ccc(NCc3ccc([S+](C)[O-])cc3)cn2)CC1 (stereo unspecified)	9.84
O=c1c(NCCNCCO)c(N2CCN(c3ccc(F)cc3)CC2)c1=O	-5.46
Cc1ccnn1CCC(=O)N1CCCC[C@@]2(C)[C@@H]1CCC(=O)N2C	3.38
CC(=O)NCCOc1c(C)cccc1C	-2.33
Cc1ccc(NS(=O)(=O)c2cccc(C#N)c2)c(CN(C)C)c1	-4.97
O=C(c1ccco1)N1CCC2(CC1)CCN(c1ncccn1)CC2	4.59
CCc1nsc(NC2CCOC3(CCCC3)C2)n1 (stereo unspecified)	13
COCCN1C[C@H]2[C@@H](C1)N(C(=O)c1cccc(OC)c1)CC[C@H]2OC	3.56
Fc1cccnc1N1CCOCC2(CCCNC2)C1 (stereo unspecified)	3.44
CC1(C)Cc2c(cnn2-c2ccccc2)C(NC2CCSCC2)C1 (stereo unspecified)	-186
O=C(C1CC1)N1C[C@@H](F)[C@@H](OCc2nc3ccccc3o2)C1	-1.94
